Data set [1] can be described thus: melting temperature; fluorescence melt of hairpins on a sequencing array, two-state fit, raised by 9.35 °C to match UV melts. As to conditions: sodium 0.088 M. The procedure, abridged: (§1)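 In 50 mM Na-HEPES pH 8.0 containing 25 mM NaCl, hairpins from the library on a sequenced MiSeq flow cell were imaged for Cy3 fluorescence at 2.5 °C steps up to 60 °C, with Cy3 and quencher oligos annealed. After normalisation to pre-quench Cy3 and to control constructs, two-state fits with bootstrapping gave melting temperature and folding enthalpy. Four replicates were combined by inverse-variance weighting, and fitted temperatures were shifted up by 9.35 °C to match UV melts.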

Data set [2] in a line: folding enthalpy; higher = less favourable; fluorescence melt of hairpins on a sequencing array, two-state fit. As to conditions: sodium 0.088 M. The procedure, abridged: as §1

In the case of GTCACCACGAAAGTGGAC (((..(((....)))))), the Tm in data set [1] was found to be 31.1 °C. The folding enthalpy in data set [2] is -7.89 kcal/mol.
On to GTCACCGAAAGGTAGAC ((((((....))).))), for which, in data set [1], the Tm stood at 51 °C. In addition, the folding enthalpy in data set [2] was -18.9 kcal/mol.
For GTCACCGAAAGGTAGGAC ((((((....)))..))) the same measures were 37.4 °C and -17.2 kcal/mol.
For the sequence GTCACCGAAAGGTGAGAC ((((((....)))..))), the Tm in data set [1] worked out at 48 °C. In data set [2], the folding enthalpy was -10.3 kcal/mol.
In the case of GTCACCGAAAGGTGCGAC ((((((....)))..))), in data set [1], the Tm turned out to be 58.5 °C. The folding enthalpy in data set [2] is -13 kcal/mol.
For the sequence GTCACCGAAAGGTTCGAC ((((((....)))..))), the Tm in data set [1] came out at 30.3 °C. In addition, in data set [2], the folding enthalpy was -14.9 kcal/mol.
GTCACCGAAAGGTTGAC ((((((....))).))): in data set [1], the Tm was 51.4 °C. Besides, the folding enthalpy in data set [2] was -27 kcal/mol.
On to GTCACCGGAAACGGTGGC (.(((((....))))).), for which the Tm in data set [1] worked out at 63.5 °C. For the same sequence, the folding enthalpy in data set [2] is -29.4 kcal/mol.
As for GTCACGCGAAAGCGCGAC (((.(((....))).))), the Tm in data set [1] was found to be 58.9 °C. In addition, in data set [2], the folding enthalpy was -29.6 kcal/mol.
For GTCACGGAAACGTGAC ((((((....)))))) the same measures were 69.2 °C and -34.4 kcal/mol.
For GTCACGGGAAACCGCGAC (((.(((....))).))), the Tm in data set [1] was found to be 50.8 °C. Besides, in data set [2], the folding enthalpy was -30.4 kcal/mol.
Regarding GTCACGTCGAAAGACGAC (((..(((....)))))), in data set [1], the Tm was 32.1 °C. Further, the folding enthalpy in data set [2] is -9.85 kcal/mol.
On the same counts, the results for GTCACTCCGAAAGGAGAC (((..(((....)))))) are 31.6 °C and -8.95 kcal/mol.
For GTCACTTCGAAAGAAGAC (((..(((....)))))) the same measures were 26.7 °C and -8.67 kcal/mol.
For GTCAGAGGAAACCCTGAC (((((.(....).))))) the same measures were 43.8 °C and -32.4 kcal/mol.
With GTCAGAGGAAACTCCAAC ((..(((....)))..)), the Tm in data set [1] stood at 17.2 °C. Further, the folding enthalpy in data set [2] was -4.46 kcal/mol.
In the case of GTCAGCACGAAAGTGGAC (((..(((....)))))), in data set [1], the Tm came out at 37.6 °C. Moreover, in data set [2], the folding enthalpy is -18 kcal/mol.
On the same counts, the results for GTCAGCGAAAGCTCGAC ((((((....))).))) are 48 °C and -19.8 kcal/mol.
On to GTCAGCGAAAGCTCTGAC ((((((....)))..))), for which the Tm in data set [1] turned out to be 37.3 °C. Also, in data set [2], the folding enthalpy was -18.5 kcal/mol.
For GTCAGCGAAAGCTGAGAC ((((((....)))..))) the same measures were 49 °C and -8.85 kcal/mol.
Take GTCAGCGAAAGCTTGAC ((((((....))).))): the Tm in data set [1] came out at 49.9 °C. The folding enthalpy in data set [2] was -25.6 kcal/mol.
On the same counts, the results for GTCAGCGCGAAAGCGGAC (((..(((....)))))) are 46.6 °C and -15.6 kcal/mol.
In the case of GTCAGCGGAAACGCTGGC (.(((((....))))).), the Tm in data set [1] was determined as 63.7 °C. The folding enthalpy in data set [2] is -24.6 kcal/mol.
On the same counts, the results for GTCAGGGGAAACCCTGAC (((((((....))))))) are 65.1 °C and -41.9 kcal/mol.
On the same counts, the results for GTCAGGTCGAAAGACGAC (((..(((....)))))) are 43.1 °C and -16.8 kcal/mol.
For GTCAGTACGAAAGTAGAC (((..(((....)))))) the same measures were 31 °C and -17.2 kcal/mol.
On to GTCAGTGGAAACACTAAC ((.((((....)))).)), for which, in data set [1], the Tm came out at 30.9 °C. Also, the folding enthalpy in data set [2] was -17.4 kcal/mol.
With GTCAGTGGAAACATTGGC (.((.((....)).)).), the Tm in data set [1] turned out to be 30.6 °C. In addition, the folding enthalpy in data set [2] was -26.2 kcal/mol.
For GTCATACCGAAAGGTGAC (((..(((....)))))) the same measures were 43 °C and -19 kcal/mol.
On to GTCATACGAAAGTAAGAC (((.(((....))).))), for which the Tm in data set [1] turned out to be 43.5 °C. The folding enthalpy in data set [2] is -25.6 kcal/mol.
For GTCATACGAAAGTAGAC (((.(((....)))))) the same measures were 42.4 °C and -28.2 kcal/mol.
Consider GTCATAGGAAACTATGGC (.(((((....))))).), for which the Tm in data set [1] was found to be 44.6 °C. Moreover, the folding enthalpy in data set [2] is -29.1 kcal/mol.
With GTCATCCGAAAGGAGGAC (((.(((....))).))), in data set [1], the Tm was determined as 58.6 °C. For the same sequence, in data set [2], the folding enthalpy is -36.3 kcal/mol.
For GTCATCGAAAGATAAGAC ((((((....)))..))) the same measures were 31.6 °C and -21 kcal/mol.
For GTCATCGAAAGATACGAC ((((((....)))..))), the Tm in data set [1] was found to be 35 °C. The folding enthalpy in data set [2] is -20.9 kcal/mol.
Regarding GTCATCGAAAGATATGAC ((((((....)))..))), in data set [1], the Tm came out at 34.6 °C. In addition, in data set [2], the folding enthalpy is -20 kcal/mol.
On the same counts, the results for GTCATCGAAAGATTCGAC ((((((....)))..))) are 25.8 °C and -12.3 kcal/mol.

These data come from the array DNA melting data of Ke et al. (doi:10.1101/2024.01.08.574731).
